Drawing on the RNAGym collection of RNA variant scans (doi:10.1126/science.aae0568), this text covers yeast fitness for 167 variants.

To fix the notation:
B1: tRNA (parent)
chain: GUUCCGUUGGCGUAAUGGUAACGCGUCUCCCUCCUAAGGAGAAGACUGCGGGUUCGAGUCCCGUACGGAACG

This sample holds only a part of the variants without activity.

The variants in the data set derive from B1. Description: yeast fitness relative to wild type (ratio to wild type); higher = fitter; tRNA-Arg(CCU), competitive growth, 37 C, YPD. A digest of the protocol:
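Start and end populations of a pooled competition were compared by 100-nucleotide paired-end sequencing of gene amplicons. The Saccharomyces cerevisiae strains carried tRNA-Arg(CCU) gene variants at the native genomic locus, synthesised with a 3% per-site mutation rate at 69 sites, and competed in YPD at 37°C for 24 hours in six parallel replicates. Darwinian fitness relative to wild type was based on the change in genotype frequencies. Genotypes required ≥ 100 starting reads, and estimates < 0.5 were set to 0.5.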
As to C24G A70G, the yeast fitness is 0.564. To U26A A36C belongs not above 0.5; to G25A U28G G58A C66G, 0.61. On to C24G C30G C66U, for which the yeast fitness was not above 0.5. For the variant G25C U53A A57U A65U, the yeast fitness is not above 0.5. For the variant C24U A70C, the yeast fitness was 1.04. With G25C C31U U32A A70G the figure was not above 0.5. To G25A G39A belongs 0.973. Take U26A C27A: the yeast fitness was 0.671.

As to C24A C29U C30U, the yeast fitness is not above 0.5. To G25C U35C U59A G67U A69C belongs not above 0.5. In the case of C24G A42G A57G, the yeast fitness was not above 0.5. Regarding C24U G63C, the yeast fitness is 0.771. Turning to C24U G63A, the yeast fitness was found to be 0.869.

Take G25C A40C G68C: the yeast fitness amounted to 0.645. For the variant C24A C29G A45G, the yeast fitness is not above 0.5. With C24U A43U G56A the figure was 0.837. C24A C30U C33A G41C A42U: the yeast fitness was not above 0.5. With C24U A57C C61U the figure was not above 0.5; with C24G A36G C55G, not above 0.5; with G25C G44A A69U, 0.622.

C24G A37G U59A C62A G67A: the yeast fitness is not above 0.5. With C24G A42C C55A U59A A70U the figure was not above 0.5. Regarding C24U U32A U54A, the yeast fitness was not above 0.5. As to C24U C27A, the yeast fitness came out at 0.882. With C24A C29A G44A C46G G50A A65U the figure was 0.556. With G25A G41A the figure was 0.822; with C24U C49A G67C, 0.527; with C24U C49A G67A, 0.547. With G25C C33U U47G C49U G52C the figure was not above 0.5. Regarding G25C C29A G52A, the yeast fitness is 0.505. For C24G U59A, the yeast fitness stood at 0.552.

Consider G25A C66G, for which the yeast fitness turned out to be 0.962. To C24U A37G A43G belongs 0.516. Consider C24U U26G G51A, for which the yeast fitness was not above 0.5. With G25A A40U G58C the figure was 0.973; with C24G C33A A70C, not above 0.5; with C24G C29G G39C C55A, 0.592. Turning to G25C A65U, the yeast fitness was 1.03. For G25A G41A C60G C62G A65G, the yeast fitness is not above 0.5. G25A C30A A45G U64C: the yeast fitness came to 0.984. As for G25A A36C, the yeast fitness was determined as 0.52.

G25C A36G G48A: the yeast fitness was 0.571. To C24G C34U U35A C55U belongs not above 0.5; to G25A C27G C33G G39A C46U C61U A69U, not above 0.5. Regarding C24G A57C C61U, the yeast fitness is not above 0.5. With C24A G51A the figure was 0.53. With G25C G50C the figure was 0.627; with G25C C29A G48C C60A, not above 0.5; with C24U U53A, 0.626.

As for G25A C49G, the yeast fitness stood at 0.981.

Consider C24G A40G A42G, for which the yeast fitness came out at 0.54. For C24U A65C, the yeast fitness amounted to 0.739. With C24G C33G A36C A37C G41A A42C A65U the figure was not above 0.5; with C24U G44C, 0.825; with C24A G52A, 0.752. As to G25A C46U C66U, the yeast fitness is 0.778.

Consider C24U U59A A65U, for which the yeast fitness was not above 0.5. To C24G C49G G50C belongs not above 0.5; to C24A G44A, 0.7; to G25C C27G U35C, not above 0.5. Consider G25A G56C, for which the yeast fitness is 0.711. G25C C29A G48A U53G: the yeast fitness was not above 0.5.

In the case of G25A C34A A40U, the yeast fitness was not above 0.5. Consider C24G C60U G63A, for which the yeast fitness is not above 0.5. Take C24A U26G A43C G68C: the yeast fitness was not above 0.5.

For the variant C24U A37C G50C A69U, the yeast fitness was not above 0.5. To C24A U26G C30G A43U C62U belongs 0.549; to G25C U28A G51A, 0.604; to C24G A37G U59A G67A, 0.548. To G25C A40C G63A belongs 0.69.

Turning to G25C A37G A43C C55G G68A, the yeast fitness was not above 0.5. As to G25A C30U A36C, the yeast fitness was not above 0.5. With C24A C29G A43C A70C the figure was not above 0.5; with C24G G58C G68A, not above 0.5.

With G25C C34U G41A C49G A69C, the yeast fitness is not above 0.5.

For the variant C24U U28G G48A, the yeast fitness was not above 0.5. As to C24U A40C G48A, the yeast fitness amounted to 0.634.

In the case of G25A C31U U64A, the yeast fitness came out at 0.642. With C24G A42G C55G the figure was not above 0.5; with C24G C30U C31G G50A, not above 0.5. With C24G A45C C46G C60G A69U the figure was not above 0.5; with C24U C29U C49G, not above 0.5; with G25C C60U C61A, not above 0.5.

As to C24A C62A, the yeast fitness came to 0.598. To C24U A42U C61U belongs 0.641. As for C24G C31G G68C, the yeast fitness is not above 0.5. With G25A C31U A37C G52C the figure was not above 0.5; with C24A C33A C46U, 0.534. To G25A A42G G44C C49G A70U belongs not above 0.5. With C24A G48A U53G G63C the figure was not above 0.5. For the variant G25C G50A C62G, the yeast fitness came to 0.897. To C24U U26C C27A A69U belongs not above 0.5; to C24A C60U, 0.543.

As for G25U U64G, the yeast fitness was determined as 0.788. For C24U C33U C61A A69U, the yeast fitness was not above 0.5. For C24U G25C G56A, the yeast fitness was determined as 0.882.

For the variant C24G C29G C33A G48A C55G G68C, the yeast fitness was not above 0.5. Take C24U G58A C60G: the yeast fitness came out at 0.897. G25C U35C G58C: the yeast fitness was 0.558. In the case of C24G C33G G50U U59C, the yeast fitness was not above 0.5. Consider U26A A36G A70U, for which the yeast fitness amounted to 0.584.

As for U26A A40U, the yeast fitness was found to be 0.809. With C24U C27G C55G G68A the figure was 0.526; with G25A C34A A36C G51C, not above 0.5. With C24A C49U C55U the figure was not above 0.5; with C24U C33U C34G A40U G67A, 0.541; with C24G C30G C62U G68C, not above 0.5.

Take C24U C31U A40C A57C C61A G67A: the yeast fitness was not above 0.5. As to C24U C29U C46U, the yeast fitness was 0.554.

Regarding C24U C31A G56C, the yeast fitness was determined as 0.544. With C24U C49G the figure was 0.724; with C24U G56A C60A, 0.594; with C24U C34G U35G G38A A45C, 0.646. For the variant C24U C30A A37G, the yeast fitness came out at 0.593. Turning to C24G G48A, the yeast fitness came out at 0.588.

With G25A C27G C61G, the yeast fitness was 0.574.

G25A U28G C33G A45C: the yeast fitness was not above 0.5.

Turning to C24U G41A C62A, the yeast fitness was 0.605.

Regarding C24G C34G A43U, the yeast fitness was not above 0.5. For the variant C24U C55G G67A, the yeast fitness is not above 0.5. With C24U U32A C60U the figure was not above 0.5; with G25A A36U C46G C62A A69C, not above 0.5; with C24U C31G C60A U64C, not above 0.5.

In the case of C24A C31U G51A C62A, the yeast fitness is not above 0.5. As to C24G U28G C29G, the yeast fitness was not above 0.5. With G25C C27U C61G the figure was 0.502; with C24U A42U C46A C55U C61G A69C, not above 0.5; with C24U G25A C30U C46A A69U, 0.611. As for U26A A40C U64G, the yeast fitness is 0.538. With C24U A37U, the yeast fitness came to 0.652. For the variant C24G C31G G50A, the yeast fitness came to 0.522. As to C24U G58A, the yeast fitness was found to be 0.988. Regarding C24U A45C, the yeast fitness is 0.971. To C24G U54C G67C belongs not above 0.5; to C24A U26G G56C, not above 0.5; to C24G A36U A37C A65C, not above 0.5. With C24G A40U the figure was 0.542; with C24A C60U C61G G67A, 0.614; with C24G A65U G67C, not above 0.5. C24U C34U C66U: the yeast fitness was 0.58. To G25A C34G G67A belongs not above 0.5; to C24A U26G A43C A70G, not above 0.5; to C24G A36U A42U C49G U53A G58A C60A, not above 0.5. With C24U C30A C60U the figure was not above 0.5. Consider G25C U53A C55U, for which the yeast fitness was not above 0.5. To G25A C29G G48A A69U belongs not above 0.5; to C24G C27U C33U G50C C66U, not above 0.5; to C24U U26G A36G A43G, not above 0.5. To G25C U32G G41A belongs 0.565; to G25A A45G G50C, 0.516. To G25C A40C C62A belongs 0.675. On to G25A G56A A69C, for which the yeast fitness was 0.773.

On to C24G A36G A57G, for which the yeast fitness was found to be 0.533. With C24G C31U C61A the figure was not above 0.5; with C24G G38C, 0.566; with G25U C60G, not above 0.5. With C24U U26G C30U G39C G67A A69U the figure was not above 0.5; with G25C C27A, 0.678. To C24G A65C belongs 0.648; to C24A G63C A69C, 0.621; to C24U A43C, 0.786.

In the case of C24A U26A C55A C66U, the yeast fitness is not above 0.5. As for C24G A37C C49U, the yeast fitness is not above 0.5. To G25A C33G A42G G50A G52A belongs not above 0.5; to G25A C29U A65G, 0.704; to C24U C29A A36G C55G A70C, not above 0.5.
